Reference: ChEMBL document CHEMBL3407415, “Synthesis and anticancer activities of ceritinib analogs modified in the terminal piperidine ring” (Eur J Med Chem, 2015)
The source made the active and inactive calls. No cut-off for these calls is given here.

What was measured:
NCI-H2228 [1] = test: Antitumor activity against human NCI-H2228 cells xenografted in Rowett nude rat assessed as tumor growth inhibition at 30 mg/kg/day, po administered for 14 days measured on day 15; assay type: functional, organism-based
Summary of the method: (§1)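 RNU nude rats carrying H2228 tumours, randomized at mean tumour size 150 mm³ (n = 6 per group). Dosed by oral gavage, vehicle 0.5% MC/0.5% Tween 80, 10 μL/g body weight, daily for 14 days starting day 15 post-implant. Tumour volume = ab²/2. Rats killed after 14 days and tumours excised and weighed. Inhibition = (control mean tumour weight − treated mean)/control mean × 100%.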

Plasma = test: Drug uptake in Sprague-Dawley rat plasma at 25 mg/kg, po measured over 24 hrs by HPLC analysis; assay type: ADME, organism-based; parameters: dose 25 mg/kg, route oral; settings: in vivo
Summary of the method: (§2)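 Male SD rats, 200–220 g, randomized into three groups (n = 4). Single oral gavage dose in 0.5% MC/0.5% Tween 80 at 10 μL/g. Plasma sampled at 0.5, 1, 3, 5, 8 and 24 h, deproteinized with ethyl acetate, vortexed and centrifuged at 4000 rpm for 5 min. Organic phase analysed for ceritinib by HPLC.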

NCI-H2228 [2] = test: Cytotoxicity against human NCI-H2228 cells assessed as cell viability after 72 hrs by MTS assay; assay type: functional, cell-based; settings: NCI-H2228, 72 h
Summary of the method: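 H2228 cells seeded and grown 24 h, then exposed in triplicate to a range of concentrations for 72 h at 37 °C, 5% CO₂. MTS (5 mg/mL solution) added for 4 h, medium removed, plates shaken, absorbance read at 570 nm. Inhibition computed against controls. IC50 = concentration giving 50% growth inhibition.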

Rattus norvegicus [3] = test: Toxicity in Rowett nude rat xenografted with human NCI-H2228 cells assessed as body weight reduction at 38.28 mg/kg/day, po administered for 14 days measured during compound treatment; assay type: organism-based; parameters: route oral; settings: in vivo, 336 h
Summary of the method: (§3)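 H2228 xenograft-bearing RNU nude rats (n = 6 per group, mean starting tumour 150 mm³) given daily oral gavage in 0.5% MC/0.5% Tween 80, 10 μL/g, for 14 consecutive days. Body weight tracked regularly throughout dosing.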

Rattus norvegicus [4] = test: Prodrug conversion in Sprague-Dawley rat assessed as release of ceritinib in plasma at 38.28 mg/kg, po measured over 24 hrs by HPLC analysis; assay type: ADME, organism-based; parameters: dose 38.28 mg/kg, route oral; settings: in vivo; summary of the method: as §2
NCI-H2228 [5] = test: Antitumor activity against human NCI-H2228 cells xenografted in Rowett nude rat assessed as tumor growth inhibition at 38.28 mg/kg/day, po administered for 14 days measured on day 15 relative to vehicle-treated control; assay type: functional; settings: read-out: TGI; summary of the method: as §1
NCI-H2228 [6] = test: Antitumor activity against human NCI-H2228 cells xenografted in Rowett nude rat assessed as tumor growth inhibition at 36.24 mg/kg/day, po administered for 14 days measured on day 15; assay type: functional, organism-based; summary of the method: as §1
Rattus norvegicus [7] = test: Prodrug conversion in Sprague-Dawley rat assessed as release of ceritinib in plasma at 36.24 mg/kg, po measured over 24 hrs by HPLC analysis; assay type: ADME, organism-based; parameters: dose 36.24 mg/kg, route oral; settings: in vivo; summary of the method: as §2
Rattus norvegicus [8] = test: Toxicity in Rowett nude rat xenografted with human NCI-H2228 cells assessed as body weight reduction at 36.24 mg/kg/day, po administered for 14 days measured during compound treatment; assay type: organism-based; parameters: route oral; settings: in vivo, 336 h; summary of the method: as §3

SMILES | IC50 (NCI-H2228 [2]) | other results
Cc1cc(Nc2ncc(Cl)c(Nc3ccccc3S(=O)(=O)C(C)C)n2)c(OC(C)C)cc1C1CCNCC1 [CERITINIB] | 103 nM | TGI (NCI-H2228 [1]): Active; Drug uptake (Plasma): Active
CCCCCOC(=O)N1CCC(c2cc(OC(C)C)c(Nc3ncc(Cl)c(Nc4ccccc4S(=O)(=O)C(C)C)n3)cc2C)CC1 | 67200 nM | –
Cc1cc(Nc2ncc(Cl)c(Nc3ccccc3S(=O)(=O)C(C)C)n2)c(OC(C)C)cc1C1CCN(C(=O)OCOP(=O)(OCc2ccccc2)OCc2ccccc2)CC1 | 1040 nM | –
Cc1cc(Nc2ncc(Cl)c(Nc3ccccc3S(=O)(=O)C(C)C)n2)c(OC(C)C)cc1C1CCN(P(=O)(Oc2ccccc2)Oc2ccccc2)CC1 | 14400 nM | –
Cc1cc(Nc2ncc(Cl)c(Nc3ccccc3S(=O)(=O)C(C)C)n2)c(OC(C)C)cc1C1CCN(P(=O)(OCc2ccccc2)OCc2ccccc2)CC1 | 2690 nM | –
CCOP(=O)(OCC)N1CCC(c2cc(OC(C)C)c(Nc3ncc(Cl)c(Nc4ccccc4S(=O)(=O)C(C)C)n3)cc2C)CC1 | 571 nM | –
CCC(C)OC(=O)N1CCC(c2cc(OC(C)C)c(Nc3ncc(Cl)c(Nc4ccccc4S(=O)(=O)C(C)C)n3)cc2C)CC1 (stereo not given) | 7400 nM | –
Cc1cc(Nc2ncc(Cl)c(Nc3ccccc3S(=O)(=O)C(C)C)n2)c(OC(C)C)cc1C1CCN(P(=O)(O)OCc2ccccc2)CC1 | 57.4 nM | –
CCOC(=O)N1CCC(c2cc(OC(C)C)c(Nc3ncc(Cl)c(Nc4ccccc4S(=O)(=O)C(C)C)n3)cc2C)CC1 | 1200 nM | –
Cc1cc(Nc2ncc(Cl)c(Nc3ccccc3S(=O)(=O)C(C)C)n2)c(OC(C)C)cc1C1CCN(C(=O)OCOP(=O)(O)O)CC1 | 24 nM | Activity (Rattus norvegicus [3]): Non-toxic; Drug metabolism (Rattus norvegicus [4]): metabolite_notdetected; inhibition in vivo at 38.28 mg/kg/day (NCI-H2228 [5]): 80%
CC(=O)OCOC(=O)N1CCC(c2cc(OC(C)C)c(Nc3ncc(Cl)c(Nc4ccccc4S(=O)(=O)C(C)C)n3)cc2C)CC1 | 120 nM | TGI (NCI-H2228 [6]): inactive; Drug metabolism (Rattus norvegicus [7]): metabolite_notdetected; Activity (Rattus norvegicus [8]): Non-toxic
COC(=O)N1CCC(c2cc(OC(C)C)c(Nc3ncc(Cl)c(Nc4ccccc4S(=O)(=O)C(C)C)n3)cc2C)CC1 | 1110 nM | –
